According to ChEMBL document CHEMBL4024760, “Specific Inhibition of Bacterial β-Glucuronidase by Pyrazolo[4,3-c]quinoline Derivatives via a pH-Dependent Manner To Suppress Chemotherapy-Induced Intestinal Toxicity” (J Med Chem, 2017):
The source made the active and inactive calls. The rule behind the calls is not given here.

Key:
[1] = tested on: Escherichia coli BL21(DE3); assay: Inhibition of beta-glucuronidase in Escherichia coli BL21 (DE3) using pNPG as substrate at 50 uM preincubated for 30 mins followed by substrate addition measured after 1 hr relative to control
Method in brief: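 BL21(DE3) E. coli grown overnight and diluted to OD600 0.1 in LB. Cells treated with compound (50, 10 or 2 μM) for 30 min at 37 °C, then pNPG (40 mM stock) added for 1 h. Cells pelleted at 6000g; supernatant quenched with NaOH and read at OD405. Activity given as % of a 1% DMSO control.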

Escherichia coli [2] = assay: Inhibition of intestinal Escherichia coli beta-glucuronidase in Balb/cJ mouse using FDGIcU as substrate at 3 mg/kg, po for 5 days measured on day 5 post last dose 120 mins after probe administration; format: organism-based
Method in brief: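 BALB/cJ mice were gavaged with inhibitor at 3 mg/kg/day or DDW (200 μL) for 5 days. FDGlcU probe (500 μg/100 μL) given orally 30 min after the fifth dose. Intestinal fluorescein imaged in vivo 120 min after the probe (ex 490/em 525 nm) and quantified as average radiance; n = 6; two-tailed t test.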

Escherichia coli [3] = assay: Inhibition of Escherichia coli beta-glucuronidase in Balb/cJ mouse feces using pNPG as substrate at 3 mg/kg, po for 5 days measured on day 5 post last dose after 1 hr; format: organism-based
Method in brief: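 Mice gavaged with inhibitor at 3 mg/kg/day or DDW for 5 days. Fresh feces homogenized 1:9 w/v in assay buffer, mixed with assay buffer and 20 mM pNPG (stock), incubated 37 °C for 1 h, centrifuged, quenched with 2 N NaOH, and pNP read at OD405; n = 6; two-tailed t test.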

beta-glucuronidase = target: T1, beta-glucuronidase (Homo sapiens, UniProt P08236); assay: Inhibition of N-terminal His-tagged human beta-glucuronidase expressed in Escherichia coli BL21 (DE3) assessed as residual activity using pNPG as substrate at 10 uM preincubated for 30 mins followed by substrate addition measured after 1 hr relative to control; conditions: probe pNPG, read-out: Activity
T1 sequence (P08236 whole entry): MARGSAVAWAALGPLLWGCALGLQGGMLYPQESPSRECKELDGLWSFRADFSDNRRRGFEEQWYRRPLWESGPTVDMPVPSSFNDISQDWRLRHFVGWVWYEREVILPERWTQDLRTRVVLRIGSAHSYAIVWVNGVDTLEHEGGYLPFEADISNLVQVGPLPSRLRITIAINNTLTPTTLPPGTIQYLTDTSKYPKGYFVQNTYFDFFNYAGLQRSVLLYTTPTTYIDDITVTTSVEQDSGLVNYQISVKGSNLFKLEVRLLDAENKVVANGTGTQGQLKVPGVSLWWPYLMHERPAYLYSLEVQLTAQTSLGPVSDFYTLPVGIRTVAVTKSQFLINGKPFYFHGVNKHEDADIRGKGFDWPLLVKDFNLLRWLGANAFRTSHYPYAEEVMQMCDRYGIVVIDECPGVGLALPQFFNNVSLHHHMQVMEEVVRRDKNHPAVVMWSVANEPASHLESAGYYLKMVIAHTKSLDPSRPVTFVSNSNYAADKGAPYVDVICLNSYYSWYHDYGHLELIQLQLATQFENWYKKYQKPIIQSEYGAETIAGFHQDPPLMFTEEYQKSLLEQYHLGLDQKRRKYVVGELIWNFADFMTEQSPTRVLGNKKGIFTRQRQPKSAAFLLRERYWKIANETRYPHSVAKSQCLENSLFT

[4] = Inhibition of N-terminal His-tagged Escherichia coli beta-glucuronidase expressed in Escherichia coli BL21 (DE3) using pNPG as substrate preincubated for 30 mins followed by substrate addition measured after 1 hr
Method in brief: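 Purified E. coli βG (20 ng) preincubated 30 min at 37 °C with compound (0.64–10 000 nM) in PBS pH 7.5 containing 10% DMSO and 0.05% BSA. pNPG (20 mM stock) then added for 1 h, quenched with 2 N NaOH, and pNP read at 405 nm. IC50 derived from a four-parameter curve fit; SD of n = 3.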

Escherichia coli [5] = assay: Toxicity against Escherichia coli BL21(DE3) assessed as effect on cell growth at 100 uM after 6 hrs
Method in brief: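 BL21(DE3) E. coli (diluted to OD600 0.1 in LB after overnight growth) incubated with compound at a final 100 μM, shaking at 37 °C for 6 h. Growth measured by OD600; viability given as % of the untreated control.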

Escherichia coli [6] = assay: Inhibition of N-terminal His-tagged Escherichia coli beta-glucuronidase expressed in Escherichia coli BL21 (DE3) assessed as residual activity using pNPG as substrate at 10 uM preincubated for 30 mins followed by substrate addition measured after 1 hr relative to control
Method in brief: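 Purified E. coli βG (20 ng) preincubated with 10 μM compound for 30 min at 37 °C in PBS pH 7.5 with 10% DMSO and 0.05% BSA. pNPG (20 mM stock) then added for 1 h, quenched with 2 N NaOH, and read at OD405. Result given as % activity versus a 10% DMSO control; n = 3.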

Mus musculus [7] = assay: Protection against CPT-11 induced intestinal toxicity in Balb/cJ mouse assessed as reduction in intestinal tissue damage at 3 mg/kg/day, po starting from 2 days before 50 mg/kg/day, ip CPT-11 administration for 10 consecutive days by hematoxylin and eosin staining based method; format: functional, organism-based
Method in brief: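 Inhibitor given orally to BALB/cJ mice at 3 mg/kg/day in DDW (200 μL/day for controls), starting 2 days before CPT-11. CPT-11 50 mg/kg or saline given ip for 10 consecutive days. Jejunum, ileum and colon sections then H&E-stained and examined for villus and crypt destruction; 3–5 mice per group.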

Escherichia coli [8] = assay: Inhibition of N-terminal His-tagged Escherichia coli beta-glucuronidase expressed in Escherichia coli BL21 (DE3) using pNPG as substrate at 10 uM at pH 6.5
Method in brief: (§1)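 Purified E. coli βG assay at 10 μM compound, with PBS replaced by Na2HPO4 (0.2 M)/citric acid (0.1 M) buffer mixtures at each pH. Enzyme preincubated with compound 30 min at 37 °C, then pNPG added for 1 h; NaOH-quenched pNP read at 405 nm. Activity given relative to a 10% DMSO control at the same pH; n = 3.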

Escherichia coli [9] = assay: Inhibition of N-terminal His-tagged Escherichia coli beta-glucuronidase expressed in Escherichia coli BL21 (DE3) using pNPG as substrate at 10 uM at pH 7.5; method in brief: as §1
CT26 = assay: Effect on CPT-11 induced antitumor activity against mouse CT26 cells transplanted in Balb/cJ mouse assessed as reduction in tumor volume at 3 mg/kg/day administered via oral gavage for 18 days starting from 2 days before 50 mg/kg/day, ip CPT-11 dosing from day 2 measured every other day up to 18 days; format: functional, organism-based
Method in brief: (§2)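 CT26 tumour-bearing BALB/c mice (cells inoculated day −8). Inhibitor given orally at 3 mg/kg/day in DDW (dosing solution 0.3 mg/mL) from day −2 onward. Daily ip CPT-11 50 mg/kg or saline from day 0. Tumour growth, body weight and diarrhea score (0 solid to 3 watery with severe perianal staining) recorded every other day; severity distribution on day 18. n = 6 mice/group; two-way ANOVA.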

Mus musculus [10] = assay: Protection against CPT-11 induced intestinal toxicity in Balb/cJ mouse transplanted with mouse CT26 cells assessed as reduction in diarrhea level at 3 mg/kg/day administered via oral gavage for 18 days starting from 2 days before 50 mg/kg/day, ip CPT-11 dosing from day 2 measured every other day up to 18 days; format: functional; design: scale not given: the % may be the effect or the level left; method in brief: as §2
Escherichia coli [11] = assay: Inhibition of N-terminal His-tagged Escherichia coli beta-glucuronidase expressed in Escherichia coli BL21 (DE3) using pNPG as substrate at 10 uM at pH 6.0; method in brief: as §1
Mus musculus [12] = assay: Effect on systemic metabolism of CPT-11 in mouse CT26 cells transplanted Balb/cJ mouse assessed as effect on CPT-11-induced weight loss at 3 mg/kg/day administered via oral gavage for 18 days starting from 2 days before 50 mg/kg/day, ip CPT-11 dosing from day 2 measured every other day up to 18 days; format: functional, organism-based; method in brief: as §2
Escherichia coli [13] = assay: Inhibition of N-terminal His-tagged Escherichia coli beta-glucuronidase expressed in Escherichia coli BL21 (DE3) using pNPG as substrate at 10 uM at pH 5.5; method in brief: as §1

inhibition [1]	activity at 1 h, 10 µM (beta-glucuronidase)	IC50 [4]	Activity (Escherichia coli [6])	inhibition (Escherichia coli [8])	inhibition (Escherichia coli [9])	inhibition (Escherichia coli [11])	inhibition (Escherichia coli [13])	Compound	inhibition (Escherichia coli [2])	inhibition (Escherichia coli [3])	Activity (Escherichia coli [5])	Activity (Mus musculus [7])	Activity (CT26)	Activity (Mus musculus [10])	Activity (Mus musculus [12])
> 80%	100%	37.3 nM	4.78%	–	–	–	–	Cc1ccc(Nc2nc3ccccc3c3[nH]nc(N)c23)cc1	40%	Active	Non-Toxic	–	–	–	–
> 80%	101%	136 nM	5.59%	90%	90%	80%	50%	Nc1n[nH]c2c1c(Nc1ccc(F)cc1)nc1ccccc12	75%	Active	Non-Toxic	Active	inactive	50%	inactive
